Screening results as filed in PubChem.
KCNQ1 inh = inhibitors of human KCNQ1 channel, primary screen, cell-based, thallium flux, high-throughput. Potassium voltage-gated channel subfamily KQT member 1 (Homo sapiens), P51787. CHO-K1 KCNQ1, FluxOR thallium flux fluorescence; active compounds read high. B-score at 10 µM. 310,000 compounds, 1.3% hits. AID 2642, 2010;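 active means compounds whose thallium flux B-score, printed positive for inhibition, exceeds three library SD while starting fluorescence stays within three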;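 further: channel opened by potassium depolarization with thallium stimulus after 20 min compound exposure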
KCNK9 inh = KCNK9 potassium channel inhibitors, primary screen, HEK293 cells, thallium flux | Potassium channel subfamily K member 9 (Homo sapiens), Q9NPC2 | FluxOR thallium flux fluorescence; active compounds read low | B-score at 10 µM | 310,000 compounds, 1.2% hits;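 active means ratio B-score over 3 SD below the library mean, with starting fluorescence within 5 SD of its mean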;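 further: negative B-score means less thallium flux so channel inhibition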
hERG protect = hERG rescue from dofetilide block, primary screen, cell-based, CHO-hERG, FluxOR thallium flux, dofetilide IC70; dofetilide IC70 present; Voltage-gated inwardly rectifying potassium channel KCNH2 (Homo sapiens), Q12809; 310,000 compounds, 0.51% hits; activation (rescue from dofetilide block), less the hit threshold, % at 10 µM; AID 1511, 2009;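 active means activation above the mean of controls blocked by dofetilide plus 5 SD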;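 further: thallium influx through hERG after potassium depolarization seen as dye fluorescence rise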
Target sequence (Q12809 whole entry, looked up): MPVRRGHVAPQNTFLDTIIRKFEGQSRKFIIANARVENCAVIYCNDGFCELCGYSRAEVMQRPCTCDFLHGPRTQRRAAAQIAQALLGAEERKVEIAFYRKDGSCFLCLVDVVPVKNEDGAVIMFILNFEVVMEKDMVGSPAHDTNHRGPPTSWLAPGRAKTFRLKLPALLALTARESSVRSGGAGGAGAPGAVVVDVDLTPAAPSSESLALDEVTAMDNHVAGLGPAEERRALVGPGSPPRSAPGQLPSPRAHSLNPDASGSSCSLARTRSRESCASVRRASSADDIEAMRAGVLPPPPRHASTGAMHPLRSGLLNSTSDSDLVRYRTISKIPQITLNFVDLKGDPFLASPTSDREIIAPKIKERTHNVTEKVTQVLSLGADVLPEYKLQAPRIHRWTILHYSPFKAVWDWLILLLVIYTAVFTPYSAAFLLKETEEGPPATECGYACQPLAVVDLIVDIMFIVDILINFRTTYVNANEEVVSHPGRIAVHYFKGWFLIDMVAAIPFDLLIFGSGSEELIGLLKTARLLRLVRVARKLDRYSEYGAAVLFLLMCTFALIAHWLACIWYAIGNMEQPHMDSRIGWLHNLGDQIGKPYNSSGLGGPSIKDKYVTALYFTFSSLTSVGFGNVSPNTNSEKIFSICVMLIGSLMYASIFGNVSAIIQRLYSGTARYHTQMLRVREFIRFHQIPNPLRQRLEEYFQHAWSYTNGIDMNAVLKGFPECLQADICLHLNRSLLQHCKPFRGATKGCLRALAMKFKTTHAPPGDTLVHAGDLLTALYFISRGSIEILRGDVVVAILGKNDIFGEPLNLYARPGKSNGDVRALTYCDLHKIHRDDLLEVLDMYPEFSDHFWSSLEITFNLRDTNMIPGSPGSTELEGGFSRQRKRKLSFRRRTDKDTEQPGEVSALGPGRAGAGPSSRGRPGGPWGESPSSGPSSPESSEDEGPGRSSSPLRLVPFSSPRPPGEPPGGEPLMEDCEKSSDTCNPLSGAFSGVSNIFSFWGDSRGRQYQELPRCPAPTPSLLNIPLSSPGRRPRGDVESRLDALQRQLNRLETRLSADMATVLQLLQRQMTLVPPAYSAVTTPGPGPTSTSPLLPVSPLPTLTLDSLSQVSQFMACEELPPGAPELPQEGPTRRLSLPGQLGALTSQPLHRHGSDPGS
Kir21 block = inhibitors of mouse Kir2.1 inward-rectifier potassium channel | HEK293-Kir2.1, FluxOR thallium flux fluorescence; active compounds read low | B-score at 10 µM | AID 1672, 2009 | 310,000 compounds, 0.85% hits | Inward rectifier potassium channel 2 (Mus musculus), P35561;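 active means fluorescence ratio B-score at or below minus 3 SD of library scores, with starting-brightness B-score within 2 SD, cut at about -4.2 in these data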;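 further: channel flux triggered by added potassium and thallium sulfate stimulus; B-score of peak minus minimum fluorescence over baseline after thallium stimulus; more negative B-score means stronger Kir2.1 block with less thallium influx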
KCNQ1 act = potentiators or activators of KCNQ1 channel, primary screen, cell-based, thallium flux, high-throughput. CHO-K1 KCNQ1, thallium flux FluxOR fluorescence; active compounds read high. B-score at 10 µM. 310,000 compounds, 0.35% hits;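 active means fluorescence ratio B-score, a plate-corrected score, at least three library SD, with initial intensity B-score within 5 SD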
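Doses: Single concentration per compound, DMSO matched to controls | Test system: KCNQ1-transfected CHO-K1 cells | Timing: 90 min dye loading and 20 min compound exposure, both at room temperature | Measured by: Kinetic FluxOR thallium fluorescence, 10-s 1-Hz baseline, 110-s post-stimulus read | Medium: Assay buffer with matched DMSO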
KCNK3 inh = human KCNK3 channel inhibitors, primary screen, CHO cells, FluxOR thallium flux, B-score. 340,000 compounds, 0.84% hits. Potassium channel subfamily K member 3 (Homo sapiens), O14649. AID 602410, 2012. FluxOR fluorescence; active compounds read low. B-score at 10 µM;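 active means B-score under library mean minus 4 SD, starting fluorescence ratio at most library mean plus 5 SD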;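 further: more negative B-score means stronger inhibition of thallium flux through KCNK3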
KCNK3 inh conf = retest of human KCNK3 channel inhibitors, confirmation, CHO cells, FluxOR thallium flux, triplicate; shares compounds with KCNK3 inh; FluxOR fluorescence; 0% buffer, 100% carvedilol maximal block; ratio percent of control, % at 10 µM; 2,400 compounds, 99% hits; AID 651638, 2012;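 active means ratio percent of control, averaged over triplicates, above buffer control mean plus 5 SD, cut at about 64% in these data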;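 further: ratio is the fluorescence rise from min to max over baseline after thallium stimulus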
KCNK3 noninduced = thallium flux inhibition in non-induced cells, primary screen, counter-screen for KCNK3 inhibitor project, cell-based, non-induced KCNK3 line, FluxOR thallium, triplicate. shares compounds with KCNK3 inh. non-induced KCNK3 parental cells; active compounds read low. thallium flux ratio (lower = more inhibition) at 10 µM. 2,400 compounds, 40% hits. AID 651747, 2012;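 active means thallium flux ratio, averaged over three wells, more than 5 SD below the buffer control mean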;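 further: host cells are CHO cells without KCNK3 induction; ratio is peak minus trough fluorescence over baseline then normalized to buffer controls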
* marks the source's active call; other numbers are inactive results; i = inactive; . = no result shown. Hits are enriched below; roughly 3.7% of the tested compounds scored in any of these assays.

SMILES | KCNQ1 inh | KCNK9 inh | hERG protect | Kir21 block | KCNQ1 act | KCNK3 inh | KCNK3 inh conf | KCNK3 noninduced
Cc1ccc2cc(CN(Cc3ccccc3)Cc3nnnn3C3CCCC3)c(=O)[nH]c2c1 | i | i | -6.2 | 0.2 | i | -10.2* | 102.7* | 0.154*
CC(=O)c1cccc(NC(=O)N2CCCC2C(=O)Nc2ccc3c(c2)OCO3)c1 (stereo not drawn) | i | i | -3.9 | -1.16 | i | i | . | .
COc1ccc(C2C(C(=O)c3ccco3)=C(O)C(=O)N2Cc2cccnc2)cc1OC (stereo not drawn) | i | i | -0.5 | 0.85 | i | -9.25* | 63.7* | i
CCOc1ccc(OCCC(=O)N(CC)CC(=O)Nc2ccccc2C(F)(F)F)cc1 | i | i | -11.2 | 0.35 | i | i | . | .
Cc1ccc(S(=O)(=O)Nc2cccc(C(=O)NCC3CCCO3)c2)cc1F (stereo not drawn) | i | i | -7.8 | 0.15 | i | i | . | .
COc1ccc(CCN2C(=S)N(C)C(=O)C2CC(=O)Nc2ccc(OC)cc2)cc1 (stereo not drawn) | i | i | -7.7 | -0.67 | i | -9.2* | 86.3* | 0.147*
CC(=O)Nc1ccc2nc(C3CC3)n(Cc3ccc(Cl)cc3)c(=O)c2c1 | i | i | -15.8 | 0.01 | i | i | . | .
COCCN(C(=O)Nc1ccccc1OC)c1nc2ccccc2s1 | i | i | -9.4 | -0.63 | i | -11.2* | 114.3* | i
CCOc1ccccc1CNC(c1ccccc1)c1ccccc1 | i | i | -11.9 | -1.53 | i | -10.3* | 67.0* | 0.157*
C[C@H](NC(=O)c1nc[nH]c1C(=O)NCCCCCNC(=O)OC(C)(C)C)C(=O)OCc1ccccc1 | i | i | -26.0 | 1.95 | i | i | . | .
CCCSc1nc(N2CCOCC2)c2c(c1C#N)CCCC2 | i | i | -2.2 | 0.05 | i | -11.5* | 112.0* | 0.152*
CC(=O)Nc1ccc(S(=O)(=O)NCc2nc(-c3ccccc3Cl)no2)cc1 | i | i | -7.8 | -1.05 | i | i | . | .
CCn1c(=NC(=O)CN2C(=O)CCC2=O)sc2c(OC)ccc(OC)c21 | i | i | -4.6 | 0.05 | i | i | . | .
CN(Cc1ccccc1F)C(=O)COc1ccc(C(=O)c2ccccc2)cc1 | i | -7.73* | -10.9 | -1.96 | i | -12* | 119.0* | i
Cc1ccc(Cn2c(C3CCCN3c3nc(-c4cc(Cl)c(N)c(Cl)c4)cs3)nc3cc(C(=O)NCCCO)ccc32)cc1 (stereo not drawn) | i | i | -4.1 | 0.61 | i | i | . | .
Cc1ccc(C(=O)NCC(=O)N2CCCC(C(F)(F)F)C2)s1 (stereo not drawn) | i | i | -6.6 | -0.42 | i | i | . | .
CCCNC(=O)CSc1nc2ccccc2c(=O)n1CCC | i | i | -5.2 | 1.8 | i | -8.84* | 85.7* | i
COc1ccc(-c2csc3ncnc(N4CCN(c5ccc(OC)cc5)CC4)c23)cc1 | i | i | -15.4 | -0.53 | i | -11* | 92.0* | i
CCc1cccc(NC2c3ccccc3C(=O)N2c2cccnc2)c1 (stereo not drawn) | i | i | -13.3 | -1.38 | i | -10.6* | 100.3* | i
CC(C)(C)c1nnc(NC(=O)C2CC(=O)N(CCc3ccc(F)cc3)C2)s1 (stereo not drawn) | i | i | -7.2 | -0.01 | i | i | . | .
Cc1ccc(C)c(-c2cc(C(=O)Nc3cccnc3)c3ccccc3n2)c1 | 6* | -8* | -9.2 | -0.5 | i | -12* | 124.7* | 0.115*
CC(C)c1nc(CNC(=O)C2CCC(=O)N(CCc3cccc(F)c3)C2)cs1 (stereo not drawn) | i | i | -4.1 | 0.45 | i | -11* | 77.3* | i
CSc1ccc(C=NNc2ccc(S(=O)(=O)Nc3ccccc3C(=O)O)cc2[N+](=O)[O-])cc1 | . | . | . | . | . | i | . | .
